Measurements gathered from unrelated publications.
Lines come from different studies, so protocols differ.
Organism: Mycobacterium tuberculosis
Read-out: microbial growth

The MIC of `Cc1ccc(C)n1-c1ccc(-c2nnc(-c3cccc([N+](=O)[O-])c3)[nH]2)cc1` is reported as 16 µg/mL (broth dilution; H37RV; 21 days).
With `O=C1C(=NNc2nc(-c3ccccc3)cs2)C(N=Cc2ccccc2Cl)=NN1c1ccccc1` the MIC was 25 µg/mL (resazurin; H37RV).
`O=c1nc(N2CCN(CC3CCCCC3)CC2)sc2c([N+](=O)[O-])cc(C(F)(F)F)cc12` has an MIC of 0.002 µM (resazurin; H37RV).
The MIC of `CO[C@H]1/C=C/O[C@@]2(C)Oc3c(C)c(O)c4c(O)c(c(/C=N/N5CCN(C)CC5)c(O)c4c3C2=O)NC(=O)/C(C)=C\C=C\[C@H](C)[C@H](O)[C@@H](C)[C@@H](O)[C@@H](C)[C@H](OC(C)=O)[C@@H]1C` is reported as 0.05 µg/mL (H37RV).
With `CC1SC2(CCCC2)N(NC(=O)c2[nH]c3ccc(Cl)cc3c2-c2ccccc2)C1=O` (centres unmarked) the MIC was 250 µM (ATCC27294 H37RV).
The MIC of `O=C1C(=NNc2nc(-c3ccccc3)cs2)C(N=Cc2ccccc2O)=NN1c1ccccc1` is reported as 25 µg/mL (resazurin; H37RV).
`CCCC1CCC2(CC1)SCC(=O)N2NC(=O)c1[nH]c2ccc(Cl)cc2c1-c1ccccc1` (centres unmarked) gave an MIC of 31 µM (ATCC27294 H37RV).
`O=C(c1cc2c(F)cc(F)cc2[nH]1)N1CCN(C(=O)C23CC4CC(CC(C4)C2)C3)CC1` gave an MIC of > 75 µM (resazurin; H37RV).
The MIC of `O=C1C(=NNc2nc(-c3ccccc3)cs2)C(N=Cc2cccc(Cl)c2)=NN1c1ccccc1` is reported as 12.9 µM (resazurin; H37RV; 5 days).
The MIC of `CO[C@H]1/C=C/O[C@@]2(C)Oc3c(C)c(O)c4c(O)c(c(/C=N/N5CCN(C)CC5)c(O)c4c3C2=O)NC(=O)/C(C)=C\C=C\[C@H](C)[C@H](O)[C@@H](C)[C@@H](O)[C@@H](C)[C@H](OC(C)=O)[C@@H]1C` is reported as < 0.1 µg/mL (ATCC27294 H37RV).
The MIC of `O=C(C1CCCN(S(=O)(=O)c2ccccc2[N+](=O)[O-])C1)N1CCN(C(c2ccc(F)cc2)c2ccc(F)cc2)CC1` (centres unmarked) is reported as > 25 µg/mL (ATCC27294 H37RV).
For `COC(=O)c1cc(-c2cccc(NC(=O)Nc3ccc(Cl)cc3)c2)on1`, the MIC was 2 µg/mL (ATCC27294 H37RV; 7 days).
`CC1CCCC2(C1)SC(C)C(=O)N2NC(=O)c1[nH]c2ccc(Cl)cc2c1-c1ccccc1` (centres unmarked) has an MIC of 500 µM (ATCC27294 H37RV).
The MIC of `CCc1nc2ccc(Cl)cn2c1C(=O)NCc1ccc(S(F)(F)(F)(F)F)cc1` is reported as 0.014 µM (H37RV; 5 days).
With `COC(=O)c1cc(-c2cccc(NC(=S)Nc3ccccc3)c2)on1` the MIC was 2 µg/mL (ATCC27294 H37RV; 7 days).
`Cc1c(Cc2ccc(F)cc2)c(=O)n2c([nH]c3ccccc32)c1C#N` gave an MIC of 2 µg/mL (broth dilution; H37RV).
For `CC1SC2(CCCCC2)N(NC(=O)c2[nH]c3ccc(Cl)cc3c2-c2ccccc2)C1=O` (centres unmarked), the MIC was 250 µM (ATCC27294 H37RV).
The MIC of `C=C[C@@H](O)C#CC#C[C@@H](O)/C=C\CCCCCCC` is reported as 26.7 µg/mL (resazurin; ATCC27294 H37RV; 7 days).
`CO[C@H]1/C=C/O[C@@]2(C)Oc3c(C)c(O)c4c(O)c(c(/C=N/N5CCN(C)CC5)c(O)c4c3C2=O)NC(=O)/C(C)=C\C=C\[C@H](C)[C@H](O)[C@@H](C)[C@@H](O)[C@@H](C)[C@H](OC(C)=O)[C@@H]1C` gave an MIC of 0.012 µM (H37RV; 5 days).
The MIC of `CC(C)[C@H]1CO[C@]23CCN(Cc4ccccc4)C[C@H]2CCC(=O)N13` is reported as 7.3 µM (H37RV; 7 days).
For `C[C@@H]([C@H](N)C(=O)N[C@H](C(=O)O)[C@H]1O[C@@H](n2ccc(=O)[nH]c2=O)[C@H](O)[C@@H]1O)[C@H](O)c1ccc(O)cn1`, the MIC was > 50 µg/mL (H37RV; 14 days).
With `C[C@H]1c2cccc(O)c2C(=O)C2=C(O)[C@]3(O)C(=O)C(C(N)=O)=C(O)[C@@H](N(C)C)[C@@H]3[C@@H](O)[C@@H]21` the MIC was 1 µg/mL (resazurin; H37RA; 14 days).
`CO[C@H]1/C=C/O[C@@]2(C)Oc3c(C)c(O)c4c(O)c(c(/C=N/N5CCN(C)CC5)c(O)c4c3C2=O)NC(=O)/C(C)=C\C=C\[C@H](C)[C@H](O)[C@@H](C)[C@@H](O)[C@@H](C)[C@H](OC(C)=O)[C@@H]1C` has an MIC of 0.016 µM (W4).
`COC(=O)c1cc(-c2cccc(NC(=S)NC3CCCCC3)c2)on1` has an MIC of 2 µg/mL (ATCC27294 H37RV; 7 days).
The MIC of `COC1C(O)C(n2ccc(=O)[nH]c2=O)OC1C(OC1OC(C(=O)Nc2ccc(F)c(F)c2)=CC(O)C1O)C(N)=O` (centres unmarked) is reported as 1.56 µg/mL (resazurin; H37RV).
The MIC of `CO/N=C(\C(=O)N[C@@H]1C(=O)N2C(C(=O)O)=C(COC(C)=O)CS[C@H]12)c1csc(N)n1` is reported as 16 µg/mL (resazurin; H37RA; 14 days).
The MIC of `Nc1ncnc2c1ncn2[C@@H]1O[C@H](COS(N)(=O)=O)[C@@H](O)[C@H]1O` is reported as 0.16 µg/mL (H37RV).
`O=C1COCCN1c1ccc(CO[C@@H]2COc3nc([N+](=O)[O-])cn3C2)cc1` has an MIC of 0.4 to 0.8 µg/mL (H37RV).
The MIC of `CCOC(=O)c1cc(-c2cccc(NC(=O)Nc3ccc(Cl)c(Cl)c3)c2)on1` is reported as 1 µg/mL (ATCC27294 H37RV; 7 days).
With `O=C1C(=NNc2nc(-c3ccccc3)cs2)C(N=Cc2ccc(O)cc2O)=NN1c1ccccc1` the MIC was 6.25 µg/mL (resazurin; H37RV).
With `CCCCCCC/C=C\C(O)C#CC#CC(=O)CCOC` (centres unmarked) the MIC was > 60 µg/mL (resazurin; ATCC27294 H37RV; 7 days).
With `COc1ccc(Cc2c(C)c(C#N)c3[nH]c4ccccc4n3c2=O)cc1` the MIC was 0.25 µg/mL (broth dilution; H37RV).
With `Cc1ccc(C)n1-c1ccc(C(=O)NNC=O)cc1` the MIC was 4 µg/mL (broth dilution; H37RV; 21 days).
`CC[C@@H](CO)NCCN[C@@H](CC)CO` gave an MIC of 6.6 µM (H37RV; 5 days).
The MIC of `COC(=O)c1cc(-c2cccc(NC(=O)Nc3cccc(Cl)c3)c2)on1` is reported as 0.5 µg/mL (ATCC27294 H37RV; 7 days).
With `Cc1ccc(CN2CC[C@]34OC[C@H](C(C)C)N3C(=O)CC[C@@H]4C2)cc1` the MIC was 1.66 µM (H37RV).
`CO[C@H]1/C=C/O[C@@]2(C)Oc3c(C)c(O)c4c(O)c(c(/C=N/N5CCN(C)CC5)c(O)c4c3C2=O)NC(=O)/C(C)=C\C=C\[C@H](C)[C@H](O)[C@@H](C)[C@@H](O)[C@@H](C)[C@H](OC(C)=O)[C@@H]1C` has an MIC of 0.008 µg/mL (H37RA).
`CC1=NN(CNc2c(O)c(S(=O)(=O)O)cc3ccccc23)C(=O)C1=NNn1c(-c2ccccc2)nc2ccccc2c1=O` has an MIC of 20.9 µM (resazurin; H37RV).
`CC(C)=CCC/C(C)=C/COCCOC1C2CC3CC(C2)CC1C3` (centres unmarked) has an MIC of 50 µg/mL.
`Cc1ccc(C)n1-c1ccc(-c2nnc(-c3ccc(O)cc3)[nH]2)cc1` has an MIC of 16 µg/mL (broth dilution; H37RV; 21 days).
For `N#Cc1cc(C(F)(F)F)cc2c(=O)nc(N3CCN(CC4CCOC4)CC3)sc12` (centres unmarked), the MIC was 1.9 µM (resazurin; H37RV).
The MIC of `Cc1ccc(C)n1-c1ccc(-c2n[nH]c(=S)[nH]2)cc1` is reported as 2 µg/mL (broth dilution; H37RV; 21 days).
For `CC[C@H]1OC(=O)[C@H](C)[C@@H](O[C@H]2C[C@@](C)(OC)[C@@H](O)[C@H](C)O2)[C@H](C)[C@@H](O[C@@H]2O[C@H](C)C[C@H](N(C)C)[C@H]2O)[C@](C)(OC)C[C@@H](C)C(=O)[C@H](C)[C@@H](O)[C@]1(C)O`, the MIC was 8 µg/mL (resazurin; H37RA; 14 days).
With `[H]/N=C(/N)N[C@H]1[C@H](O)[C@@H](O)[C@H](O[C@@H]2O[C@@H](C)[C@](O)(C=O)[C@H]2O[C@@H]2O[C@@H](CO)[C@H](O)[C@@H](O)[C@@H]2NC)[C@@H](N/C(N)=N\[H])[C@@H]1O` the MIC was 1.1 µg/mL (H37RV).
`COC(=O)c1cc(-c2cccc(NC(=O)Nc3ccc(C)cc3)c2)on1` gave an MIC of 0.5 µg/mL (ATCC27294 H37RV; 7 days).
`O=C(CNS(=O)(=O)c1ccccc1[N+](=O)[O-])N1CCN(C(c2ccc(F)cc2)c2ccc(F)cc2)CC1` gave an MIC of > 25 µg/mL (ATCC27294 H37RV).
With `COC(=O)c1cc(-c2cccc(NC(=O)Nc3ccccc3C)c2)on1` the MIC was 2 µg/mL (ATCC27294 H37RV; 7 days).
`CC(C)[C@H]1CO[C@]23CCN(Cc4ccc(OC(F)(F)F)cc4)C[C@H]2CCC(=O)N13` has an MIC of 0.17 µM (resazurin; H37RV; 7 days).
The MIC of `CC[C@@H](CO)NCCN[C@@H](CC)CO` is reported as 1 µg/mL (ATCC27294 H37RV; 7 days).
For `O=C1C(=NNc2nc(-c3ccccc3)cs2)C(N=Cc2ccccc2)=NN1c1ccccc1`, the MIC was 6.25 µg/mL (resazurin; H37RV).
